According to paper PMC3071016 (Biochimica et biophysica acta, 2010):
Changes are numbered by the printed parent chain. Marks after values point to notes of the source that are not given here. Starred links: 1 amine or outer side, 2 acyl side, 3 side chain; linkers in the order of their positions; H or OH if unused. Non-standard residues stand in square brackets, D forms with d. Residues, ends and D or L forms follow the SMILES beside them. *: point of attachment. X2 = CN(C)c1ccc2c(-c3ccc(C(=O)*)cc3C(=O)[O-])c3ccc(=[N+](C)C)cc-3oc2c1; Isoquinoline5sulfonyl = O=S(=O)(c1cccc2cnccc12)*; X1 = O=C(CCCCCNCCN[*:1])[*:2]

Columns and labels:
PKGIα [1] = target: T1, PKGIα (Homo sapiens, UniProt Q13976); assay: FA direct binding assay; details: addition of cGMP in the absence of Mg2+
T1 sequence (Q13976 1-671): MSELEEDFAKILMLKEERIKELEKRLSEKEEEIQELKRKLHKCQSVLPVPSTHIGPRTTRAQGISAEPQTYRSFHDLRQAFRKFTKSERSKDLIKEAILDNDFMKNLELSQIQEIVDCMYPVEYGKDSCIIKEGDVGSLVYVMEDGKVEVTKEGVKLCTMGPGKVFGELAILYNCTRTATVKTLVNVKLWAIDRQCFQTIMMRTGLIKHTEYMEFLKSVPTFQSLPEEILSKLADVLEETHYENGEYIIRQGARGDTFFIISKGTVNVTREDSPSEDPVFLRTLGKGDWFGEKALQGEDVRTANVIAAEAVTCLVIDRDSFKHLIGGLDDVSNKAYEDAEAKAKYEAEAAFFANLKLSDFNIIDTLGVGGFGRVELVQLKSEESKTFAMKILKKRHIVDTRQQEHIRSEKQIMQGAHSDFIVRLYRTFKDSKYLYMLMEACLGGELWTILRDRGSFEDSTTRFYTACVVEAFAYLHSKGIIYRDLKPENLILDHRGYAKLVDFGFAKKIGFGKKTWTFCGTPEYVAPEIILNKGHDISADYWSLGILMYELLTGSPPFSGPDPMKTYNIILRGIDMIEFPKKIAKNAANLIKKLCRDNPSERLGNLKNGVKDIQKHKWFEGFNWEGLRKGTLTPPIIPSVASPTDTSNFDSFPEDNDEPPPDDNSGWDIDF

[2] = test system: vascular smooth muscle cells in intact cerebral arteries; assay: Fluorescence imaging of vascular smooth muscle cells in intact arteries; format: cell-based, rat
Procedure, shortened: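 Isolated intact rat cerebral arteries incubated at room temperature in Hepes buffer with the TAMRA-labelled test compound (100 nM, 1 μM or 10 μM) for 20, 40 or 60 min, then washed 3 times. Imaged by confocal scanning laser microscopy at 20× and 40×, with TAMRA excited at 568 nm (krypton–argon laser). Fluorescein-labelled reference peptide (2 μM) with TOTO-3 nuclear stain (488/647 nm excitation) used as reference.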

PKGIα [3] = target: T1, PKGIα; assay: FA displacement assay; format: binding; details: for log IC50, PKGIα, FA (displacement): displacement of ARC-1059 (2 nM) from PKGIα (4 nM), cGMP 1 μM, logarithm of IC50
PKGIα [4] = target: T2, PKGIα (Bos taurus, UniProt P00516); assay: Radioactive inhibition assay; format: biochemical, bovine
T2 sequence (P00516 1-671): T1 sequence (Q13976 1-671) with T265K, S275N

PKAc = PKAc (Homo sapiens, UniProt P17612); details: 100 μM ATP and 30 μM TAMRA-Kemptide substrate; logarithm of IC50; cited from earlier work
PKGIα [5] = details: reported in the literature; cited from earlier work
PKGIα [6] = target: T2, PKGIα; assay: FI displacement assay; format: binding, bovine

In the case of `CN(C)c1ccc2c(-c3ccc(C(=O)NCCCC[C@@H](NC(=O)[C@@H](CCCNC(=N)N)NC(=O)[C@@H](CCCNC(=N)N)NC(=O)[C@@H](CCCNC(=N)N)NC(=O)[C@@H](CCCNC(=N)N)NC(=O)[C@@H](CCCNC(=N)N)NC(=O)[C@@H](CCCNC(=N)N)NC(=O)CCCCCNCCNS(=O)(=O)c4cccc5cnccc45)C(N)=O)cc3C(=O)[O-])c3ccc(=[N+](C)C)cc-3oc2c1` [ARC-1059, H9-Hex-(D-Arg)6-[D-Lys(TAMRA)]-NH2] (Isoquinoline5sulfonyl-[X1][dR][dR][dR][dR][dR][dR][dK](X2)-NH2), the “increase of affinity towards PKGIα by addition of cGMP” value (PKGIα [1]) is reported as 8 fold, the “internalization in smooth muscle tissue, concentration dependence” value ([2]; 100 nM, 1 μM or 10 μM) is reported as “not well observable at concentrations lower than 1 μM” and the “incubation time after which internalization into tissue cells was observable” value ([2]; 10 μM, nucleus not yet stained) is reported as 20 min. For the same compound, the “internalization into vascular smooth muscle cells” value ([2]; intact pial arteries from rat brain, incubation 20, 40 or 60 min at room temperature) was “internalized into vascular smooth muscle cells”.
For `Nc1ncnc2c1ncn2[C@@H]1O[C@H](COP(=O)(O)OP(=O)(O)OP(=O)(O)O)[C@@H](O)[C@H]1O` [ATP], the “log IC50, PKGIα, FA (displacement)” value (PKGIα [3]) was −2.02 (0.33) and the Km (PKGIα [4]; PKGIα-catalysed phosphorylation) was 20 µM.
For `NCCNS(=O)(=O)c1cccc2cnccc12` [H9], the “log IC50, PKGIα, Inhibition” value (PKGIα [4]; 100 μM ATP and 11 μM TQAKRKKSLAMA substrate, presence of cGMP, logarithm of IC50) is listed as −6.85 (0.02), the IC50 (PKGIα [4]; read-out: inhibition IC50, 100 μM ATP, 11 μM substrate peptide, presence of cGMP) is listed as 141 nM and the “log IC50, PKAc, Inhibition” value (PKAc) is listed as −5.43 ^b [36]. For the same compound, the Ki (PKGIα [5]) was 870 nM.
For `O=S(=O)(NCCNCC=Cc1ccc(Br)cc1)c1cccc2cnccc12` [H89, N-[2-(p-bromocinnamylamino)ethyl]-5-isoquinoline-sulfonamide], the IC50 (PKGIα [3]) is listed as 3020 nM, the IC50 (PKGIα [6]) is listed as 1100 nM and the Ki (PKGIα [5]) is listed as 480 nM.
In the case of `COC(=O)[C@@]1(OC)C[C@H]2O[C@]1(C)n1c3ccccc3c3c4c(c5c6ccccc6n2c5c31)C(=O)N(C)C4` [KT-5823], the “displacement of ARC-1059 from its complex with PKGIα” value (PKGIα [3]; assay format not stated) is reported as “failed to displace ARC-1059”.
With `Nc1ncnc2c1ncn2[C@@H]1O[C@H](COP(=O)(O)OP(=O)([O-])OP(=O)([O-])O)[C@@H](O)[C@H]1O.[Mg+2]` [MgATP] the “log IC50, PKGIα, FA (displacement)” value (PKGIα [3]) was −2.35 (0.08).
For `CSCC[C@H](NC(=O)[C@H](C)NC(=O)[C@H](CC(C)C)NC(=O)[C@H](C)NC(=O)[C@H](CCCCN)NC(=O)[C@H](CCCCN)NC(=O)[C@H](CCCNC(=N)N)NC(=O)[C@H](CCCCN)NC(=O)[C@H](C)NC(=O)[C@H](CCC(N)=O)NC(=O)[C@@H](N)[C@@H](C)O)C(=O)N[C@@H](C)C(N)=O` [WW21], the IC50 (PKGIα [6]) was 251000 nM.
